TROY signal inh: TROY signaling inhibition | Q293 LMP1-TROYcd NF-kB luciferase reporter, 4 h | inhibition, % at 10 µM | 360,000 compounds, 0.98% hits;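 active = compounds whose plate-normalised and pattern-corrected inhibition of the luciferase reporter signal at the single screening dose is 50% or more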
LGR2 antag: Drosophila LGR2 receptor signaling inhibition | inhibition, % at 9.99 µM | 380,000 compounds, 0.35% hits | HEK293 LGR2, CRE-luciferase, bursicon-stimulated, 4 h | AID 720647;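 active = drop in luminescence signal, shown as inhibition above about 50% in the replicate tests, limit read from the data, passing the limit was not always enough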;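 note: agonist challenge used bursicon conditioned medium at about half maximal strength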
FN deposit inh: fibronectin deposition inhibition. 350,000 compounds, 0.086% hits. AID 743247. AH1F fibroblasts, Alexa488-fibronectin deposition fluorescence, overnight. inhibition, % at 12.6 µM;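 active = mean inhibition across replicates of 30% or more, regardless of how many single replicates reach that level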;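 note: positive control wells lacked labelled fibronectin entirely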
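Test system: AH1F fibroblast monolayer depositing Alexa488-labelled fibronectin into matrix. Input: 10000 cells per well. Technique: fluorescence, ex 485 nm, em 525 nm. Buffer or medium: DMEM plus 2% serum, read in PBS. Timing: 1 h cell adhesion before compound, then overnight fibronectin incubation. Compound: single dose, pinned. Read-out basis: inhibition from reduced deposited-fibronectin fluorescence.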
EWS-Fli block: inhibitors of EWS/Fli oncoprotein transcriptional activity. A673 NR0B1-luciferase reporter, viability-normalised. 350,000 compounds, 0.67% hits. inhibition, % at 12.6 µM;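 active = mean inhibition of at least 50% after viability correction, with every replicate also passing that limit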;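 note: firefly luciferase signal divided by Alamar Blue viability fluorescence both relative to DMSO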
TWEAK Fn14 block: inhibitors of TWEAK-Fn14 interaction signaling | TWEAK-stimulated Fn14 reporter cells, luciferase luminescence, 8 h | AID 1159606 | 360,000 compounds, 2% hits | inhibition, % at 10 µM; in the data active = inhibition above about 50%
Xi reactivation: activators of X-chromosome reactivation in mouse fibroblasts | XiGFP mouse fibroblasts, % GFP-positive cells imaging, 3 d; cells co-treated with 5-aza-dC sensitizer; scaled so ellipticine positive control = 100% | activation, % at 7.58 µM | 360,000 compounds, 0.055% hits;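 active = mean normalized replicate activation at least 10% and every replicate at or above 10%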;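 note: 0% = median of on-plate neutral control wells and 100% = ellipticine 6 µM median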
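System: SV40-immortalized XiGFP fibroblast cells, line 68-5-11 / Incubation: 3-day compound exposure, then 15 min fixation at room temperature / Compound: single concentration per compound, delivered by pin transfer / Buffer or medium: DMEM plus 5-aza-dC sensitizer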
* = called active by the depositor; ? = inconclusive; · = no result shown. Only some compounds are listed: those with a hit (about 2.3% of all), similar ones and a draw of the others.

SMILES | TROY signal inh | LGR2 antag | FN deposit inh | EWS-Fli block | TWEAK Fn14 block | Xi reactivation
CCN1C(=O)S/C(=C/c2ccsc2)C1=O | -43.1 | · | 4.5 | · | -26.6 | ·
CO[C@@H]1CN(C)C(=O)c2ccc(NS(=O)(=O)c3ccccc3F)cc2OC[C@H](C)NC[C@H]1C | · | -27.1 | -7.1 | -3.7 | · | -0.1
C[C@H](CO)N1C[C@H](C)[C@H](CN(C)Cc2cccnc2)OCc2cnnn2CCCC1=O | · | -7.9 | -6.7 | 0.8 | · | -0.3
C[C@H](CO)N1C[C@H](C)[C@H](CN(C)Cc2ccc3c(c2)OCO3)OCCCC[C@H](C)Oc2ccc(NC(=O)C3CCCCC3)cc2C1=O | · | 1.1 | · | 5.6 | · | -1.0
CC(C)(C)C(=O)Nc1ccc(/C=C/C(=O)c2ccco2)cc1 | 71.7* | 17.1 | 4.9 | 2.3 | 54.2* | 0.3
COc1ccc(CCNC(=O)CNS(=O)(=O)c2ccc(Cl)cc2)cc1 | -7.7 | 0.6 | 0.7 | 5.9 | -10.9 | 0.0
CO[C@@H]1CN(C)C(=O)c2ccc(NC(=O)c3nc4ccccc4s3)cc2OC[C@@H](C)NC[C@@H]1C | · | 1.2 | -0.5 | -9.2 | · | 0.0
C=CCn1c(NS(=O)(=O)c2ccccc2)c(S(=O)(=O)c2ccc(C)cc2)c2nc3ccccc3nc21 | 20.5 | -1.4 | -0.3 | -5.5 | -0.4 | 0.0
COc1ccc(C2(C#N)CCC(=O)N2c2ccccc2)cc1 (stereo unspecified) | 51.7* | · | 6.5 | -4.0 | -17.0 | 0.3
O=c1[nH]c2c(s1)C(c1ccccc1)C1C3CCC(C3)C1S2 (stereo unspecified) | 17.4 | · | · | · | 11.3 | ·
COc1ccc(C(=O)N/N=C/c2ccc(OC)c(CN3CCCc4ccccc43)c2)cc1 | -12.5 | -3.8 | · | · | 57.7* | ·
CO[C@H]1CC[C@@H]2CCOc3c(C#N)cccc3C(=O)N(C)C[C@@H](C)C(=O)N(C)C[C@@H]1O2 | · | 1.2 | -0.8 | 3.2 | · | 0.2
COc1cccc(-c2nc(NC3CCCC3)c3ccccc3n2)c1O | 70.5* | -5.8 | 6.9 | 11.8 | -1.9 | 0.0
CNc1nc(Nc2ccc(C)c(Cl)c2)c2cnn(C)c2n1 | 13.6 | -24.8 | · | 10.7 | 38.9 | 0.3
O=C1c2ccccc2C(=O)C1c1ccc(Cl)cc1 | 6.7 | -5.8 | -10.9 | -22.6 | 0.4 | 1.4
CC[C@H]1CC=CC[C@H](C)Oc2ccccc2C(=O)N(C)[C@H](C(C)C)C(=O)N1 (mixture of isomers) | · | · | -7.8 | · | · | 0.0
COc1ccc([C@@H]2C=C(C(=O)N3CCCCC3)O[C@H](OCc3ccc(CO)cc3)C2)cc1 | · | · | · | 8.0 | · | ·
OC[C@H]1O[C@@H](c2nc3ccc(-c4nc(-c5ccc(Br)cc5)no4)cc3[nH]2)C[C@@H]1O | 45.7 | -38.0 | -1.7 | -110.0 | 63.0* | -0.1
O=[N+]([O-])c1ccc(-c2nc(-c3cccs3)c(-c3cccs3)[nH]2)cc1 | 66.1* | 15.5 | · | · | 78.7* | ·
CS(=O)(=O)Nc1ccc(-c2cncc3nccn23)cc1 | 2.0 | 7.7 | 3.3 | -3.1 | 6.9 | 0.4
CN(C)c1ccc(-c2c(-c3ccc4c(c3)OCO4)noc2-c2ccsc2)cn1 | -45.4 | · | · | · | -52.2 | ·
COc1ccc(NC(=O)Nc2ccc3c(c2)CC(=O)N([C@H](C)CO)C[C@H](C)[C@H](CN(C)Cc2ccc4c(c2)OCO4)O3)cc1 | · | 22.1 | · | -5.4 | · | -0.2
Cc1ccc2nc(N3CCN(c4cccc(C)c4C)CC3)c3nnnn3c2c1 | 2.2 | · | 1.7 | · | 26.5 | ·
O=C(CSC(=S)N1CCCC1)c1ccccc1 | 18.9 | -16.8 | -6.6 | 7.5 | 45.2 | -0.1
C(=C\c1nc2ccccc2[nH]1)/c1ccccc1 | 34.4 | · | 8.8 | · | 74.7* | ·
SMILES | TROY signal inh | LGR2 antag | FN deposit inh | EWS-Fli block | TWEAK Fn14 block | Xi reactivation
C[C@H]1CN([C@@H](C)CO)C(=O)c2cc(NS(=O)(=O)c3ccc(Cl)cc3)ccc2O[C@@H]1CN(C)S(=O)(=O)c1cn(C)cn1 | · | 15.4 | · | -9.3 | · | -0.7
COc1ccc(-c2cc3cc(F)ccc3cn2)cc1 | -55.3 | -10.4 | -8.7 | 11.3 | 24.0 | -0.4
O=C(CSc1nnc(-c2ccc(F)cc2)c2ccccc12)Nc1ccccc1 | 0.1 | 6.6 | · | 62.8* | 12.7 | 0.2
COC(=O)C[C@H]1C=C[C@H](NC(=O)Nc2ccc(C(F)(F)F)cc2)[C@H](CO)O1 | · | 25.4 | 4.7 | -44.1 | · | -0.5
NC(=O)c1ccsc1NC(=O)c1ccc(N2CCCC2=O)cc1 | 8.9 | 71.9* | · | -28.9 | 43.2 | -0.1
COCCNC(=O)C[C@H]1CC[C@@H]2[C@H](COC[C@H](O)CN2Cc2cccc(-c3ccncc3)c2)O1 | · | -2.4 | -2.8 | 3.0 | · | 0.1
C[C@@H]1CN([C@@H](C)CO)C(=O)c2cc(NS(=O)(=O)c3ccc(Cl)cc3)ccc2O[C@@H]1CN(C)Cc1ccc(C(F)(F)F)cc1 | · | -8.9 | · | 14.2 | · | 0.0
Cc1cccc(N2C(=O)CC(NNc3nc4ccccc4s3)C2=O)c1 (stereo unspecified) | -2.6 | 24.1 | -5.6 | -6.5 | 6.7 | 0.0
CC(C)(C)OC(=O)NCCCCCNC(=O)c1[nH]cnc1C(=O)Nc1ccc(Cl)cc1 | 57.5* | 13.9 | 14.7 | 29.2 | 62.0* | 0.0
O=C(CSc1nnc(SCc2ccccc2Cl)s1)N/N=C/c1c[nH]c2ccccc12 | 23.4 | -38.2 | -3.5 | · | 64.2* | 0.5
FC(F)(F)c1cccc(NC(=S)NCc2ccc(Cl)cc2)c1 | 59.6* | -9.4 | 4.1 | · | 56.6* | 0.0
COc1ccccc1-[n+]1c(C)cc(/C=C2\Sc3ccccc3N2C)cc1C | 81.7* | ? | -34.6 | 39.5 | 89.2* | 101.2*
Cc1noc(C)c1S(=O)(=O)N(C)C[C@@H]1OCCCC[C@H](C)Oc2ccc(NC(=O)Nc3ccc(F)cc3)cc2C(=O)N([C@H](C)CO)C[C@@H]1C | · | 3.3 | 3.8 | 5.6 | · | -0.1
N#CC1c2ccccc2-c2ccccc2N1C(=O)c1ccccc1 (stereo unspecified) | 10.6 | 0.7 | · | 54.5* | 22.2 | 1.4
C=CCn1c(C)cc(C(=O)Cn2nc(C(=O)O)c3ccccc3c2=O)c1C | 35.1 | -27.1 | -5.9 | -90.9 | 55.3* | 0.0
O=S1(=O)Nc2c(ccc3cccnc23)-c2ccccc21 | 71.0* | · | · | · | 105.2* | ·
CCc1ccc2oc(-c3cc(N)ccc3Cl)nc2c1 | 57.3* | · | -1.7 | · | 83.3* | ·
Cn1c(SCC(=O)N/N=C/c2ccc([N+](=O)[O-])s2)nnc1-c1ccccc1 | -8.9 | 8.1 | -4.8 | 48.6 | 58.3* | 2.7
O=C(Nc1nccs1)c1cccc(N2C(=O)c3cccc4c([N+](=O)[O-])ccc(c34)C2=O)c1 | · | · | · | · | 84.9* | ·
CCN1/C(=C/c2ccc3cc(C)ccc3[n+]2CC)Sc2ccccc21 | 64.9* | 27.3 | -58.4 | 48.5 | 72.1* | 448.2*
CN(C)c1ncnc2[nH]ncc12 | -11.6 | 15.6 | 0.0 | -11.9 | -10.9 | 0.0
COc1ccc(NC(=O)c2cc3ccccn3n2)cc1 | -4.8 | 27.1 | -0.3 | 25.1 | 62.5* | -0.1
O=C(OC(c1ccccc1)c1nccc2ccccc12)c1ccccc1 (stereo unspecified) | 86.9* | ? | 7.2 | -28.4 | 98.4* | 0.2

High-throughput results from PubChem BioAssay.
